Consider eleven molecules from ChEMBL document CHEMBL1134905, “Thiourea-based gemfibrozil analogues as HDL-elevating agents” (2002).

The structures appear in SMILES notation.

Common to all, as to format: functional
The test system of assay [1] is Rattus norvegicus. Nature of the assay: Percentage change in total triglycerides was determined in vivo in male Sprague-Dawley rats. A digest of the protocol:
(§1)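 Compounds given in the diet to groups of six rats for 8 days, after a 7-day lead-in; dose expressed as mg/kg/day. At termination, rats anesthetized with CO2 and bled from the carotid artery, and serum separated. Values are % change or ratio versus gemfibrozil (set = 1), each relative to an untreated control group; significance P < 0.05.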

The subject of assay [2] is Rattus norvegicus. Nature of the assay: Percentage change in total cholesterol was determined in vivo in male Sprague-Dawley rats. A digest of the protocol:
as §1

For assay [3], the system named is Rattus norvegicus. Description: In vivo biological activity against Apo A-I relative to gemfibrozil in male Sprague-Dawley rats. The method in brief: as §1
Assay [4] relates to Rattus norvegicus. Nature of the assay: In vivo biological activity against HDL relative to gemfibrozil in male Sprague-Dawley rats. The method in brief: as §1
In assay [5] the test system is Rattus norvegicus. Nature of the assay: Dose administered for testing biological activity in vivo in male Sprague-Dawley rats. The method in brief: as §1

`Cc1ccc(C)c(OCCCC(C)(C)C(=O)O)c1` [GEMFIBROZIL]: the Change is -43% with Rattus norvegicus [1] and -23% with Rattus norvegicus [2]. The Activity in the assay on Rattus norvegicus [3] and in the assay on Rattus norvegicus [4] was 1 each time. This molecule also had a Dose in the assay with Rattus norvegicus [5] of 46 mg/kg/day.

Turning to `Cc1ccc(Cl)cc1NC(=O)NCC(C)(C)C(=O)O`, the Change was -21% in the assay on Rattus norvegicus [1] and 74% in the assay with Rattus norvegicus [2]. Moreover, the Activity with Rattus norvegicus [3] turned out to be 0.32; with Rattus norvegicus [4], 0.36. Besides, the Dose in the assay on Rattus norvegicus [5] stood at 73 mg/kg/day.

On to `Cc1ccc(Cl)cc1/N=C(\S)NCC1(C(=O)O)CCCC1`, for which the Change in the assay with Rattus norvegicus [1] is -61%; with Rattus norvegicus [2] it was 41%. The Activity turned out to be 0.55 with Rattus norvegicus [3] and 1.09 in the assay on Rattus norvegicus [4]. This molecule came in with a Dose with Rattus norvegicus [5] of 67 mg/kg/day.

For the molecule `Cc1ccc(Cl)cc1/N=C(\S)NCCO`, the Change in the assay with Rattus norvegicus [1] is reported as -56%; in the assay on Rattus norvegicus [2] it was 40%. For the same molecule, the values for the Activity in the assay with Rattus norvegicus [3] and in the assay with Rattus norvegicus [4] were 1.06 and 0.61, respectively. In addition, in the assay on Rattus norvegicus [5], the Dose came out at 52 mg/kg/day.

In the case of `COc1ccc(Cl)cc1/N=C(\S)NCC(C)(C)C(=O)O`, the Change with Rattus norvegicus [1] is given as -28%; in the assay on Rattus norvegicus [2] it was 9%. Besides, the figures for the Activity in the assay on Rattus norvegicus [3] and with Rattus norvegicus [4] were 0.27 and 0.62, respectively. Further, the Dose in the assay on Rattus norvegicus [5] worked out at 77 mg/kg/day.

Consider `Cc1ccc(Cl)cc1/N=C(\S)N1CCCC(C)(C(=O)O)C1` (stereo not given), for which the Change stood at 15% in the assay on Rattus norvegicus [1] and 14% in the assay on Rattus norvegicus [2]. The Activity is -0.16 with Rattus norvegicus [3] and 0.33 with Rattus norvegicus [4]. Besides, in the assay with Rattus norvegicus [5], the Dose is 81 mg/kg/day.

Regarding `Cc1ccc(Cl)cc1/N=C(\S)NCC(C)(C)C(N)=O`, the Change is -49% in the assay on Rattus norvegicus [1] and -3% in the assay on Rattus norvegicus [2]. The results for the Activity in the assay on Rattus norvegicus [3] and in the assay with Rattus norvegicus [4] were 1.15 and 0.57, respectively. The same molecule came in with a Dose in the assay on Rattus norvegicus [5] of 41 mg/kg/day.

Consider `Cc1ccc(Cl)cc1/N=C(\S)NCC1(C(=O)O)CCC1`, for which the Change in the assay with Rattus norvegicus [1] was -39%; in the assay with Rattus norvegicus [2], 36%. Moreover, the Activity amounted to 0.49 with Rattus norvegicus [3] and 1.19 in the assay on Rattus norvegicus [4]. For the same molecule, the Dose in the assay with Rattus norvegicus [5] came to 76 mg/kg/day.

As for `Cc1ccc(Cl)cc1/N=C(\S)NCC1(C(=O)O)CCCCC1`, the Change with Rattus norvegicus [1] is recorded as -54%; in the assay on Rattus norvegicus [2] it was 21%. Besides, the Activity was 0.32 with Rattus norvegicus [3] and 0.73 with Rattus norvegicus [4]. This molecule showed a Dose in the assay on Rattus norvegicus [5] of 88 mg/kg/day.

For the molecule `COC(=O)C(C)(C)C/N=C(\S)Nc1cc(Cl)ccc1C`, the Change with Rattus norvegicus [1] and in the assay on Rattus norvegicus [2] was -12% in each case. For the same molecule, the Activity with Rattus norvegicus [3] was 1.81; in the assay on Rattus norvegicus [4], 0.93. The molecule also registered a Dose in the assay on Rattus norvegicus [5] of 74 mg/kg/day.

For the molecule `Cc1ccc(C)c(N/C(S)=N/CC(C)(C)C(=O)O)c1`, the Change was determined as 69% in the assay with Rattus norvegicus [1] and 73% in the assay with Rattus norvegicus [2]. For the same molecule, the figures for the Activity in the assay with Rattus norvegicus [3] and in the assay with Rattus norvegicus [4] were 0.93 and 0.54, respectively. This molecule had a Dose with Rattus norvegicus [5] of 78 mg/kg/day.
